Assay results of several laboratories.
Protocols differ between the studies behind these lines.
Target: Muscarinic acetylcholine receptor M3 (CHRM3, Homo sapiens, UniProt P20309)
Tested at: 10 µM

| Structure (SMILES) | read-out | method | inhibition |
| --- | --- | --- | --- |
| CCN(Cc1ccccc1C(F)(F)F)C(=O)C1CCN(S(=O)(=O)c2ccc3[nH]ncc3c2)CC1 | ligand displacement | radioligand | 14% |
| CCCNc1nc2ccccc2n1Cc1ccc(Cl)cc1 | ligand displacement | – | -39.7% |
| Oc1cccc(Nc2nc(-c3ccc(F)cc3F)cs2)c1 | cell-free assay | – | -16.6% |
| N#Cc1cc(Cn2c(N3CCCC3)nc3ccccc32)ccc1F | ligand displacement | – | -31.1% |
| O=C1N=C(N2CCCCN2)S/C1=C\c1ccc(F)cc1O | ligand displacement | radioligand | < 10% |
| O=C(c1ccc(F)cc1)N(Cc1ccccc1)C1CCCCC1 | cell-free assay | – | 17% |
| CCN(CC)c1ccc(C2Nc3ccc(C(=O)c4ccccc4)cc3NC3=C2C(=O)CC(C)(C)C3)cc1 (stereo not drawn) | ligand displacement | radioligand | 43% |
| O=C(Nc1ccc(S(=O)(=O)N2CCC(Cl)CC2)cc1)c1ccc([N+](=O)[O-])o1 | ligand displacement | radioligand | 13% |
| Ic1cccc2cnccc12 | ligand displacement | radioligand | 5% |
